From ChEMBL document CHEMBL4382253, “Isolation and Characterization of Anaephenes A-C, Alkylphenols from a Filamentous Cyanobacterium ( Hormoscilla sp., Oscillatoriales)” (J Nat Prod, 2018)
Values after ≈ are worked out from the molar mass of the structure shown.

Experiments:
Bacillus cereus = experiment: Antibacterial activity against Bacillus cereus ATCC 10987 NRS 248 measured after overnight incubation; assay type: functional
Method in brief: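 B. cereus grown overnight in LB broth at 30 °C, diluted 10^6-fold in fresh medium. 2-fold serial broth microdilution in 96-well plates starting at 100 μM, DMSO or water as negative control. Triplicates. MIC is the lowest concentration with no visible turbidity.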

Pseudomonas aeruginosa = experiment: Antibacterial activity against Pseudomonas aeruginosa PAO1 ATCC BAA-47 measured after overnight incubation; assay type: functional
Method in brief: (§1)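 Strain precultured overnight in LB broth at 37 °C, then diluted 10^6-fold in fresh medium. 2-fold serial broth microdilution in 96-well plates from 100 μM top concentration, DMSO or water negative control. Triplicate wells. MIC taken as the lowest concentration showing no turbidity.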

[1] = system: Mycobacterium tuberculosis; experiment: Antibacterial activity against Mycobacterium tuberculosis H37Ra ATCC 25177 measured after 1 week; assay type: functional; conditions: H37Ra ATCC 25177, 168 h
Method in brief: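 M. tuberculosis H37Ra grown two weeks in Middlebrook 7H9, diluted to OD600 0.01; broth microdilution in 96-well plates, compounds given at 2-fold final concentration in first column then serially diluted 2-fold; DMSO or H2O negative control, streptomycin positive control; triplicates; incubated one week at 37 °C.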

Saccharomyces cerevisiae = experiment: Antifungal activity against Saccharomyces cerevisiae BY4741 measured after overnight incubation by spectrometric method; assay type: functional
Method in brief: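 Yeast grown overnight in YPD at 30 °C. Cell density set by A660, final 10 × 10^5 cells/mL. 2-fold serial dilution in YPD from 100 μM, DMSO negative control, nystatin positive control starting at 25 μM. Triplicates, overnight incubation.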

Staphylococcus aureus = experiment: Antibacterial activity against Staphylococcus aureus ATCC 25923 Seattle 1945 measured after overnight incubation; assay type: functional; method in brief: as §1
HCT-116 = experiment: Cytotoxicity against human HCT116 cells after 48 hrs by MTT assay; assay type: functional, cell-based; conditions: HCT-116, 48 h
Method in brief: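 Cells kept in DMEM with 10% FBS and 1% antibiotic-antimycotic at 37 °C, 5% CO2. Seeded at 10,000 cells/well, treated after 24 h with a range of concentrations or DMSO. Viability read by MTT after 48 h.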

## O=C(O)c1cn(C2CC2)c2cc(N3CCNCC3)c(F)cc2c1=O [CIPROFLOXACIN]
Bacillus cereus
  MIC: 0.03 µg/mL (≈ 0.0905 µM)

## CN[C@@H]1[C@H](O[C@H]2[C@H](O[C@H]3[C@H](O)[C@@H](O)[C@H](N=C(N)N)[C@@H](O)[C@@H]3N=C(N)N)O[C@@H](C)[C@]2(O)C=O)O[C@@H](CO)[C@H](O)[C@H]1O [STREPTOMYCIN]
Pseudomonas aeruginosa
  MIC: 6.2 µg/mL (≈ 10.7 µM)
[1]
  MIC: 3.1 µg/mL (≈ 5.33 µM)

## NYSTATIN
Saccharomyces cerevisiae
  MIC: 23 µg/mL

## C#CCCC/C=C/CCCCc1cccc(O)c1
Pseudomonas aeruginosa
  MIC: > 24 µg/mL
Staphylococcus aureus
  MIC: 6.1 µg/mL (≈ 25.2 µM)
Saccharomyces cerevisiae
  MIC: > 24 µg/mL
[1]
  MIC: > 24 µg/mL
Bacillus cereus
  MIC: 6.1 µg/mL (≈ 25.2 µM)
HCT-116
  IC50: 71 µM

## O=C(N[C@H](CO)[C@H](O)c1ccc([N+](=O)[O-])cc1)C(Cl)Cl [CHLORAMPHENICOL]
Staphylococcus aureus
  MIC: 4 µg/mL (≈ 12.4 µM)

## CCC/C=C/C=C/CCc1cccc(O)c1
Pseudomonas aeruginosa
  MIC: > 22 µg/mL
Staphylococcus aureus
  MIC: 22 µg/mL (≈ 102 µM)
Saccharomyces cerevisiae
  MIC: > 22 µg/mL
[1]
  MIC: > 22 µg/mL
Bacillus cereus
  MIC: 22 µg/mL (≈ 102 µM)
HCT-116
  IC50: > 100 µM

## CCC/C=C/CCCCc1cccc(O)c1
Pseudomonas aeruginosa
  MIC: > 22 µg/mL
Staphylococcus aureus
  MIC: 22 µg/mL (≈ 101 µM)
Saccharomyces cerevisiae
  MIC: > 22 µg/mL
[1]
  MIC: > 22 µg/mL
Bacillus cereus
  MIC: 11 µg/mL (≈ 50.4 µM)
HCT-116
  IC50: 26 µM
